Structures are written as SMILES. Active and inactive are the calls of the source. No cut-off for these calls is given here.

Experiment [1] has as its system HeLa. The experiment can be described thus: Cell cycle arrest in human HeLa cells assessed as accumulation at G2 phase at 5 uM after 24 hrs by propidium iodide staining based flow cytometry (reference value: 24.36%). Format: functional. On the technique in general: A flow cytometer gives signals particle by particle.
Experiment [2] deals with HeLa. The experiment in a line: Induction of apoptosis in human HeLa cells assessed as total cells at late apoptotic stage at 2.5 uM after 24 hrs by Annexin-V-FITC/propidium iodide staining based flow cytometry (reference value: 0.03%). It is filed as functional. The essentials:
(§1)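 Hela cells seeded at 10^6 per well and stabilized 24 h at 37 °C, 5% CO2. Then treated 24 h at 2.5, 5.0 or 7.5 μM, DMSO negative control. Cells washed in cold PBS, resuspended at 1×10^6 cells/mL in cold binding buffer, stained with annexin V-FITC then PI for 15 min in dark, analysed by flow cytometry.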

Experiment [3] concerns HeLa. The experiment can be described thus: Induction of apoptosis in human HeLa cells assessed as total cells at early apoptotic stage at 7.5 uM after 24 hrs by Annexin-V-FITC/propidium iodide staining based flow cytometry (reference value: 0.04%). It is filed as functional. The essentials:
as §1

For experiment [4], the system named is HeLa. The experiment can be described thus: Induction of apoptosis in human HeLa cells assessed as gated cells at late apoptotic stage at 2.5 uM after 24 hrs by Annexin-V-FITC/propidium iodide staining based flow cytometry (reference value: 0.03%). Format: functional. The essentials: as §1
Experiment [5] relates to HeLa. The experiment can be described thus: Induction of apoptosis in human HeLa cells after 48 hrs by Hoechst 33342 staining based fluorescence microscopic method. It is filed as functional, cell-based. In a few lines:
(§2)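 Hela cells seeded at 10^6 per well on cover slips and incubated 16 h. Then exposed 48 h at 2.5, 5.0 or 7.5 μM, DMSO negative control. Cells fixed in 4% paraformaldehyde for 15 min, washed in PBS, stained with Hoechst 33342 for 10 min. Nuclear morphology viewed by fluorescence microscopy, ex 350 nm / em 460 nm.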

Experiment [6] has as its system HeLa. The experiment in a line: Cytotoxicity against human HeLa cells assessed as growth inhibition at 10 uM after 72 hrs by SRB assay relative to control. Format: functional. The following applies: read-out: GI. In a few lines:
(§3)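 SRB single-dose screen at 10 μM on 293T, A549, Hela and MCF-7 cells. Results reported as percent inhibitory ratio (mean ± SD).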
In general terms: Sulforhodamine B stains cellular protein and so reports cell mass.

Experiment [7] deals with HeLa. The experiment can be described thus: Induction of apoptosis in human HeLa cells assessed as nuclear condensation at 7.5 uM after 48 hrs by Hoechst 33342 staining based fluorescence microscopic method. It is filed as functional, cell-based. The essentials:
as §2

In experiment [8] the test system is HeLa. The experiment can be described thus: Induction of apoptosis in human HeLa cells assessed as apoptotic body formation at 7.5 uM after 48 hrs by Hoechst 33342 staining based fluorescence microscopic method. It is filed as functional, cell-based. In a few lines:
as §2

Experiment [9] concerns HeLa. The experiment in a line: Induction of apoptosis in human HeLa cells assessed as total cells at late apoptotic stage at 5 uM after 24 hrs by Annexin-V-FITC/propidium iodide staining based flow cytometry (reference value: 0.03%). Format: functional. The essentials:
as §1

Experiment [10] concerns HeLa. The experiment in a line: Induction of apoptosis in human HeLa cells assessed as total cells at viable stage at 5 uM after 24 hrs by Annexin-V-FITC/propidium iodide staining based flow cytometry (reference value: 96.16%). Format: functional. In a few lines: as §1
Experiment [11] has as its system HeLa. The experiment in a line: Induction of apoptosis in human HeLa cells assessed as gated cells at late apoptotic stage at 7.5 uM after 24 hrs by Annexin-V-FITC/propidium iodide staining based flow cytometry (reference value: 0.03%). Format: functional. The essentials: as §1
Experiment [12] has as its system HeLa. The experiment can be described thus: Cell cycle arrest in human HeLa cells assessed as accumulation at G2 phase at 2.5 uM after 24 hrs by propidium iodide staining based flow cytometry (reference value: 24.36%). Format: functional.
Experiment [13] concerns HeLa. The experiment can be described thus: Induction of apoptosis in human HeLa cells assessed as total cells at necrotic stage at 5 uM after 24 hrs by Annexin-V-FITC/propidium iodide staining based flow cytometry (reference value: 0.05%). Format: functional. In a few lines: as §1
A further experiment has as its system MCF7. The experiment can be described thus: Cytotoxicity against human MCF7 cells assessed as growth inhibition at 10 uM after 72 hrs by SRB assay relative to control. It is filed as functional. The following applies: MCF7, 72 h, read-out: GI. In a few lines: as §3
In experiment [14] the test system is HeLa. The experiment can be described thus: Induction of apoptosis in human HeLa cells assessed as gated cells at viable stage at 5 uM after 24 hrs by Annexin-V-FITC/propidium iodide staining based flow cytometry (reference value: 99.88%). It is filed as functional. The essentials: as §1

Consider `CCNCc1cn(-c2ccccc2)nc1C1=CC[C@H]2[C@@H]3CC=C4C[C@@H](O)CC[C@]4(C)[C@H]3CC[C@]12C`, for which the Activity is 22.53% in the experiment with HeLa [1]; 0.16% in the experiment with HeLa [2]; 7.5% in the experiment with HeLa [3]; 0.16% with HeLa [4]; “Dose-dependent effect” with HeLa [5]; 0.31% in the experiment with HeLa [9]. Also, the Activity in the experiment on HeLa [10] is on record as 80.32%; in the experiment on HeLa [11], 1.01%; in the experiment with HeLa [12], 25.6%; in the experiment on HeLa [13], 3.26%; with HeLa [14] it was 93.44%. For the same compound, the figures for the inhibition of growth at 10 µM in the experiment on HeLa [6] and with MCF7 were 92.8% and 89.3%, respectively. For the same compound, the result in the experiment with HeLa [7] and in the experiment on HeLa [8] was Active.

(Values after ChEMBL document CHEMBL4049388, “Facile and efficient access to Androsten-17-(1',3',4')-pyrazoles and Androst-17β-(1',3',4')-pyrazoles via Vilsmeier reagents, and their antiproliferative activity evaluation in vitro” (Eur J Med Chem, 2017).)
